Screening data from PubChem BioAssay.
This is a sample that favours compounds with a hit; in the whole collection about 4.8% have one here.
APP 5'UTR act = APP 5'UTR luciferase reporter activation | SH-SY5Y APP 5'UTR luciferase reporter, luminescence; zero percent = DMSO vehicle wells | activation, % at 2 µM | actives 1% (n = 190,000);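 active = activation above a set limit, based on mean plus 3 SD of controls, cut at about 140% in these data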
APP 5UTR inh = APP translation inhibition; SH-SY5Y APP 5'UTR-luciferase reporter, luminescence; inhibition, % at 2 µM; actives 0.82% (n = 190,000); AID 1285;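 active = inhibition above a set limit, derived from the sample mean plus 3 SD, cut at about 45% in these data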
NF-kB neuron act = compounds increasing NF-kB expression in human neuronal cells. NF-kB reporter expression; stronger effect = higher value. fold change at 12.5 µM. actives 1.6% (n = 190,000). AID 1239; in the data active = fold change above about 3.3
STAT1 activator = STAT1 signaling activation | NIH 3T3 STAT1-luciferase reporter, IFN-gamma, luminescence; 100% = IFN-gamma alone, no compound | activation (% of control), % at 5.5 µM | actives 2.6% (n = 200,000);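 active = activation above the screen-wide mean activation plus 3 SD, cut at about 130% in these data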;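 also: raw ratio to IFN-gamma control signal so 100% means no change and 0% no light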
FLuc stim CS = firefly luciferase counter-screen for stimulation assays. P08659. ATPlite luciferase biochemical, luminescence, 10 min; 0 = ATP-free wells, 1 = DMSO control. activation factor at 10 µM. 200,000 tested, under 10 active. AID 1027;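 active = luciferase activation factor, scaled between plate controls, of at least 2 with compound at 10 µM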
Target sequence (P08659 whole entry, looked up): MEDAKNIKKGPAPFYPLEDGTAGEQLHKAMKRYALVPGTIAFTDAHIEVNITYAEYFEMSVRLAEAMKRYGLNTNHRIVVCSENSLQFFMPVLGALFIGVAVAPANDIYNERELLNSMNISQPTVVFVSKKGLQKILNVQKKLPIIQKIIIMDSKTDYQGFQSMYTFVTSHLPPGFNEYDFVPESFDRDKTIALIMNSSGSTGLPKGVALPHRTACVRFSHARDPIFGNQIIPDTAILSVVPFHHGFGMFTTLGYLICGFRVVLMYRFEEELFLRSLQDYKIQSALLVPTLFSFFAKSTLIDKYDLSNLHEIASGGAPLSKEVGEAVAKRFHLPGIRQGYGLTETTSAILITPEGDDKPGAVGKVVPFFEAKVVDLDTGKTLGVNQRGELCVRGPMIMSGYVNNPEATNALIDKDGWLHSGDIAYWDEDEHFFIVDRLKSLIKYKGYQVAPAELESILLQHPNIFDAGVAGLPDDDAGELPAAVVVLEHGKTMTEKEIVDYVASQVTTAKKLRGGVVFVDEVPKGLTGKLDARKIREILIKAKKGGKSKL
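assay system = Luciferase/luciferin detection reagent, cell-free biochemical luciferase assay | also added = ATP substrate | times = 10 min post-reagent at room temperature | measured by = luminescence from luciferase reaction | measure = luciferase activation, seen as luminescence increase over controls | benchmarks = low control with PBS replacing ATP, high control enzyme plus ATP without compound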
FLuc inh counter = counter-screen for luciferase assay inhibitors: firefly luciferase inhibition. actives 1.5% (n = 200,000). ATPLite firefly luciferase biochemical luminescence, 10 min. inhibition, % at 10 µM;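 active = inhibition above about 50% when tested at 10 µM, limit read from the data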
An asterisk follows results filed as active; . = no result given.

SMILES	APP 5'UTR act	APP 5UTR inh	NF-kB neuron act	STAT1 activator	FLuc stim CS	FLuc inh counter
CC(C)Cc1nnc(NC(=O)Nc2ccccc2)s1	77	-77	2.6	147*	1	4
O=C(Nc1ccc(Cl)cc1)Nc1cccnc1	12	-12	2	114	0.7	35
Cc1cccc(NC(=O)Cn2c(O)c(N=NC(=O)c3ccncc3)c3ccccc32)c1	14	-14	1.3	86	1	0
CCCOc1ccc(C(=O)CCC(=O)OCC(=O)Nc2cc(C)on2)cc1	15	-15	1.1	104	1	3
CC(=O)c1ccc(NC(=S)NCCCN2CCOCC2)cc1	3	-3	1.2	98	1	-4
COc1ccc2c(c1)NC(c1cc(Cl)cc(Cl)c1O)c1cccn1-2 (configuration not stated)	9	-9	3.7*	99	1	-5
CC1CCN(C(=O)Cn2nnc(-c3cccs3)n2)CC1	54	-54	2.1	129*	1	3
O=C1NC(c2ccccc2)Nc2c1sc(=S)n2-c1ccccc1 (configuration not stated)	-18	18	1	82	1.1	-8
CC(C)C(=O)Nc1ccc(C(=O)N/N=C/c2cc(Br)cc(Br)c2O)cc1	-46	46*	1	90	1	-1
S=C(Nc1ccc(Cl)cc1)N1CCCCC1	-2	2	1.1	94	0.7	27
COc1cc(C2C(S(=O)(=O)c3ccccc3)CON2C)ccc1OCc1ccc(F)cc1 (configuration not stated)	35	-35	6.6*	98	1	-5
COc1ccc(NC(=O)CSc2nccn2C)c([N+](=O)[O-])c1	17	-17	1.3	99	1	-3
O=C(NC(=S)Nc1ccc(Cl)cn1)c1cccs1	186*	-186	4*	194*	0.3	68*
O=C(N/N=C/c1cccc(Oc2ccccc2)c1)c1ccccc1Br	3	-3	1.1	102	1	-1
Cc1cc(/C=N/NC(=O)c2cccc(F)c2)c(C)n1-c1ccccc1	79	-80	0.74	109	0.2	79*
Cc1cc(O)c(C=Nc2cccc(Cl)c2)c(=O)o1	24	-24	1.1	104	1.1	-6
Cc1cc(C(=O)CSc2ccc3c(c2)OCCO3)c(C)n1C1CC1	56	-56	2.5	133*	0.9	13
O=C(O/N=C1/CCCc2occc21)c1ccccc1	-11	11	1.3	102	0.3	70*
Cc1ccc(NC(=O)/C=C/c2ccc(Cl)cc2)nc1	55	-55	1.7	137*	0.9	6
CC(=O)c1sc(NC(=O)c2ccccc2F)nc1C	116	-116	3.5*	122	0.6	44
COc1cc(C2NC(=O)NC(c3ccccc3)=C2C(C)=O)c(Cl)cc1OCC(=O)O (configuration not stated)	199*	-199	1.4	97	1	0
O=C(Nc1cnc2ccccc2c1)c1cccnc1	106	-106	3.6*	134*	0.9	11
Cc1ccc(/C=C2/NC(=O)N(c3ccccc3)C2=O)o1	32	-32	1.9	116	0.9	7
CCn1c(-c2ccc(F)cc2)cnc1SCC(=O)N1CCc2ccccc21	8	-8	1.1	126	1	5
C/C(=N\NC(=O)c1cccc(F)c1)c1cccc(NC(=O)c2ccc(F)cc2)c1	-2	2	1.2	107	1	2
SMILES	APP 5'UTR act	APP 5UTR inh	NF-kB neuron act	STAT1 activator	FLuc stim CS	FLuc inh counter
COc1cc(C(=O)Nc2ccc(C)cc2)c(-n2cnnn2)cc1OC	-2	2	0.8	95	1.1	-10
CCN=C1S/C(=C\c2ccc(OC)c(OCC)c2)C(=O)N1CC	7	-7	1.2	100	1	-2
CNc1nnc(-c2ccc(N(C)C)cc2)s1	115	-115	4.7*	87	0.1	92*
Cc1ccc(Nc2nnc(SCC(=O)Nc3ccccc3[N+](=O)[O-])s2)cc1	0	0	1	93	0.9	12
O=C(Nc1nc2ccc(Cl)cc2s1)c1ccco1	132	-132	7.3*	116	0.4	63*
Cc1ccc(OCC(=O)Nc2cc(C(=O)O)cc(C(=O)O)c2)cc1C	0	0	1.1	107	1.1	-5
COc1cccc2c(=O)c(C(=O)NCc3cccs3)c[nH]c12	49	-49	2.4	130*	0.8	16
COc1cc(C(=O)NC(=S)Nc2cccc(-c3cc4ccccc4oc3=O)c2)cc(OC)c1OC	-9	9	0.57	89	1.1	-8
CCOC(=O)c1[nH]c(C)c(C(=O)OCC(=O)N2CCc3ccccc32)c1C	-46	46*	1.1	96	1.1	-9
COc1cccc(C(=O)/C=C/Nc2ccc(S(=O)(=O)Nc3ncccn3)cc2)c1	-15	15	0.95	139*	1	2
Cc1ccc2nc(C)c(C(=O)NN=C3CCCCCC3)n2c1	-84	84*	1	97	1	-4
Cc1ccc(C#CC[N+]2(CC#Cc3ccc(C)cc3)CCCCC2)cc1	-10	10	0.49	81	1.1	-8
CCC(=O)Nc1ccc(-c2nc3ccccc3c(=O)o2)cc1	-15	15	.	63	0.3	74*
Oc1ccc(-c2cccc(-c3ccc(O)cc3)n2)cc1	27	-27	1.5	113	1	4
CC(=O)Nc1ccc2nc(-c3cccs3)[nH]c2c1	69	-69	1.9	124	0.5	52*
Cc1ccc(C(=O)NC(=S)Nc2ccc3c(c2)OCCO3)c(C)c1	38	-38	2	108	0.9	8
O=C(NC(=S)Nc1ccc(N2CCCCC2)cc1)c1cccs1	136*	-136	1.5	148*	0.6	36
CCC(=O)Nc1ccc(/C(C)=N\NS(=O)(=O)c2ccc(C)cc2)cc1	7	-7	1.2	98	1	1
O=C(CN1C(=O)S/C(=C/c2ccc(N3CCOCC3)cc2)C1=O)N1CCOCC1	38	-38	1.6	113	0.2	76*
O=C(C[n+]1ccc(C(=O)N/N=C/c2ccc(Cl)cc2Cl)cc1)c1ccccc1	-13	13	1.2	99	1	-1
CC(=O)Nc1ccc(N2C(=O)c3ccc(C(=O)Nc4nnc(SCc5ccc(F)cc5)s4)cc3C2=O)cc1	-15	15	.	102	1	-1
CC(C)n1cc(NC(=O)c2cc(-c3ccccc3)on2)cn1	-77	77*	2.9	131*	1	0
O=C(Cc1c[nH]c2ccccc12)NC1(C(=O)NC2CCCC2)CCCCC1	10	-10	1.4	89	1	0
Cc1ccc(-c2nn3cnnc3c3ccccc23)cc1	-7	7	0.91	98	1.1	-8
O=c1[nH][nH]cc1C=Nc1ccccc1Cl	-3	3	1.1	103	0.9	14
COc1ccc(OC)c(C(=O)Cn2nnc3ccccc3c2=O)c1	9	-9	1.3	97	1.1	-7
O=S(=O)(/C=C/c1ccccc1)Nc1cccc(S(=O)(=O)NC2=NCCC2)c1	-7	7	1.2	94	1.1	-6
